# Source: PubChem (several laboratories)
# PREPL inh – inhibits the human prolyl oligopeptidase-like enzyme. Q4J6C6. recombinant PREPL, fluorescence polarization activity-based probe. inhibition, % at 5.96 µM. 320,000 compounds, 0.68% hits. AID 2751;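 further: 0% = enzyme with DMSO and 100% = wells lacking enzyme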
# UBC13 polyUb – human UBC13 polyubiquitination inhibition | P61088 | UBC13 polyubiquitin chain formation, TR-FRET | inhibition, % at 20 µM | 330,000 compounds, 0.47% hits | AID 485273; in the data active means inhibition above about 45%, passing the limit was not always enough
# Target sequence (P61088 whole entry, looked up): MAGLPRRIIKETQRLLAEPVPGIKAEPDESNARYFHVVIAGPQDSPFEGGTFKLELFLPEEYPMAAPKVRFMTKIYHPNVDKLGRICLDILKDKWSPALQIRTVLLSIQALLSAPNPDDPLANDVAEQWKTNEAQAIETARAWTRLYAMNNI
# MEKK2mut PB1 HTS – signal of MEK5 binding to mutant human MEKK2 PB1 domain; bead flow cytometry, Alexa488-MEK5 binding to MEKK2 mutant; percent response, % at 10 µM; 290,000 compounds, 0.35% hits; AID 1530; in the data active means percent response above about 24%, passing the limit was not always enough
# MEKK3 PB1 HTS – modulators (inhibitors or enhancers) of MEK5 binding to human MEKK3 PB1 domain. binding response (% of control), % at 10 µM. AID 1529. bead-based flow cytometry, Alexa488-MEK5 binding to MEKK3; actives lie on both sides; 0 = blocked by unlabeled MEK5, 100 = vehicle. Q99759. 290,000 compounds, 1.4% hits;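 active means binding response more than 3 SD above or below the average of its plate-row segment, actives on both sides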;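 further: Alexa488 bead fluorescence after subtracting the streptavidin-only scavenger bead signal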
# Apaf1 inhib – inhibitors of human Apaf-1 apoptosome. reconstituted apoptosome caspase-3 activity, DEVD-Rh110 fluorescence. inhibition, % at 20 µM. 330,000 compounds, 0.71% hits. AID 489030; active means inhibition of at least 40% at 20 µM;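 further: plate controls were DMSO wells for no effect and DEVD-CHO caspase inhibitor wells for full effect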
#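 System: reconstituted apoptosome with Apaf-1, cytochrome c, caspase-9, procaspase-3, dATP; Signal: Rh110 fluorescence intensity; Schedule: 30 min compound preincubation, 50 min activation, room temperature; Reagent: cytochrome c trigger plus (Z-DEVD)2-Rh110 caspase-3 substrate.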
# MEKK2wt PB1 HTS – raises or lowers MEK5 binding to wildtype human MEKK2 PB1 domain; Q9Y2U5; bead flow cytometry, Alexa488-MEK5 binding to MEKK2 WT; actives lie on both sides; binding response (% of control), % at 10 µM; 290,000 compounds, 1.1% hits; in the data active means binding response below about 67% or above about 130%
# MEKK2wt confirm – raises or lowers MEK5 binding to wildtype human MEKK2, retest. binding response (% of control), % at 10 µM. shares compounds with MEKK3 PB1 HTS. bead flow cytometry, Alexa488-MEK5 binding to MEKK2 WT; actives lie on both sides. 5,900 compounds, 2.4% hits. AID 1892; in the data active means binding response below about 16% or above about 210%; inactive means in between
# MEKK2mut confirm – signal of MEK5 binding to mutant human MEKK2, retest | shares compounds with MEKK3 PB1 HTS | bead flow cytometry, Alexa488-MEK5 binding to MEKK2 mutant | percent response, % at 10 µM | 5,900 compounds, 2% hits | AID 1893; in the data active means percent response mostly above about 71%, no sharp cut-off; inactive means mostly below about 38%;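 further: higher means compound restores mutant binding toward wildtype level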
# MEKK3-MEK5 inh – MEKK3-MEK5 PB1 inhibition, single concentration confirmation | bead flow cytometry, Alexa488-MEK5 binding to MEKK3; hits give low values | binding response (% of control), % at 10 µM | shares compounds with MEKK3 PB1 HTS | 5,900 compounds, 1.8% hits | AID 1894;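 active means binding response below 72% of control, or above a set upper limit, though filed actives all read lower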;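 further: 100% = DMSO only wells and 0% = binding blocked by excess unlabeled MEK5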
# PREPL confirm – confirmation of human PREPL enzyme inhibitors | recombinant PREPL, fluorescence polarization activity probe | inhibition, % at 5.96 µM | 2,000 compounds, 67% hits | AID 2803 | shares compounds with PREPL inh;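 further: 0% = protein with DMSO and 100% = wells lacking protein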
# Casp3 counter – inhibits human caspase-3 in UBC13 counter-screen; 1,400 compounds, 4% hits; shares compounds with UBC13 polyUb; Recombinant caspase-3, Caspase-Glo 3/7 luminescence, 60 min; inhibition, % at 20 µM;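 active means mean inhibition across replicates above about 26%, limit read from the data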;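 further: plate controls were DMSO with caspase-3 for no effect and DMSO wells lacking enzyme for full effect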
# Target sequence (P42574 whole entry, looked up): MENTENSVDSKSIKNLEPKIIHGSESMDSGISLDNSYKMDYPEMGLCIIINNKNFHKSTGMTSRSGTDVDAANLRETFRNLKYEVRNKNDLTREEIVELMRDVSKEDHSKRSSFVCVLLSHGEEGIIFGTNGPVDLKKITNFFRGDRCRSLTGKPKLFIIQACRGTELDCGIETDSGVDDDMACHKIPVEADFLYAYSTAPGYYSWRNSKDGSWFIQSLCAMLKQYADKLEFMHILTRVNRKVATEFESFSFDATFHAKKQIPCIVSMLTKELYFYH
# UBC13 confirm – human UBC13 polyubiquitin inhibition, confirmed; UBC13 polyubiquitination, TR-FRET, biochemical; AID 488859; shares compounds with UBC13 polyUb; inhibition, % at 10 µM; 1,400 compounds, 68% hits; in the data active means inhibition above about 45%
# Apaf-1 inh conf – Apaf-1 inhibition, single-dose confirmed; shares compounds with Apaf1 inhib; reconstituted apoptosome, caspase-3 DEVD-Rh110 fluorescence; inhibition, % at 20 µM; 1,800 compounds, 25% hits;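 active means mean inhibition of at least 40% at 20 µM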;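 further: plate controls were DMSO wells for no effect and DEVD-CHO caspase inhibitor control wells for full effect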
# Rh110 interf inh – Rh110 signal interference in Apaf-1 inhibitor counter-screen; 1,800 tested, under 10 active; Rh110 fluorescence interference, quenched caspase reaction; shares compounds with Apaf1 inhib; activation (fluorescence interference), % at 20 µM; AID 504615;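 active means signal rise of 40% or more at 20 µM, treated as a fluorescence artifact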
# Apaf1 inh interf – counter-screen for Apaf-1 inhibitors: fluorescence interference, dose response; fluorescence interference counterscreen, Apaf-1 assay format; IC50, µM; 460 tested, under 10 active; shares compounds with Apaf1 inhib; call rule not given here
# * hit, by the source's call; . = no result shown; ! = repeats disagree; [ ] = remark or other dose. In the library only some 3.1% were active in any assay of this set; here they are far more common. Unless noted, no stated cut-off is given here; in the data, active means inhibition above about 43%; inactive means the rest.
SMILES,PREPL inh,UBC13 polyUb,MEKK2mut PB1 HTS,MEKK3 PB1 HTS,Apaf1 inhib,MEKK2wt PB1 HTS,MEKK2wt confirm,MEKK2mut confirm,MEKK3-MEK5 inh,Apaf-1 inh conf,Rh110 interf inh,others
COC(=O)CCC(=O)OC1(C)C(=O)C2=CN(C3CC3)C(c3ccc(OC)cc3)=CC2=C(Br)C1=O (centres undefined),75*,-58,-2,87,61*,2.0*[inhibitor],93,2,94,56*,1,PREPL confirm=69*;Apaf1 inh interf=>100
CC(=O)Nc1ccc(NC(=O)COc2cccc3c2OC(C)(C)C3)cc1,-11,2,-2,102,-8,104,.,.,.,.,.,
Cc1c(CCOC(=O)C2C3CC4CC(C3)CC2C4)sc[n+]1CC(=O)c1ccc(Br)cc1 (centres undefined),42,47*,21,87,50*,157*,180,40,105,32,6,Casp3 counter=4;UBC13 confirm=75*
Oc1c(Br)cc(C=Nc2ccc3nc(-c4ccccc4)[nH]c3c2)c(O)c1Br,43,-18,-26,88,65*,56*[inhibitor],78,-10,95,38,1,
COC(=O)CCC(=O)OC1(C)C(=O)C2=CN(CC3CC3)C(c3ccc(OC)cc3)=CC2=C(Br)C1=O (centres undefined),69*,-87,-8,93,66*,-10*,.,.,.,64*,6,PREPL confirm=56*;Apaf1 inh interf=>100
CCN1CCCC1CNC(=O)c1cc2c(-c3ccc(Cl)cc3)nn(C)c2s1 (centres undefined),-72,41,29*,112,49*,210*,167,31,101,11,13,
CC1CCCCN1CCNC(=O)c1ccc2c(=O)n(CCc3ccccc3)c(=O)[nH]c2c1 (centres undefined),12,21,.,.,33,.,.,.,.,.,.,
CC1CCC2(CC1)NC(=O)N(CC(=O)NCc1ccc(F)cc1)C2=O (centres undefined),7,-11,.,.,5,.,.,.,.,.,.,
COC(=O)C(Cc1ccc(O)cc1)NC(=O)C12CC3CC(CC(C3)C1)C2 (centres undefined),4,-7,-7,99,-6,97,.,.,.,.,.,
Cc1ccc2nc(/C(C#N)=C\c3ccc(N4CCOCC4)o3)[nH]c2c1,0,-5,26*,103,44*,46*[inhibitor],112,12,108,18,-28,
O=C(CCS(=O)(=O)Cc1ccccc1F)NCc1ccccc1Cl,2,0,0,105,-28,102,.,.,.,.,.,
CN(C)CCCN1c2ccccc2Sc2ccc(C(F)(F)F)cc21,37,27,13,112,43*,154*,144,26,106,9,16,
CC(C)N1CCc2c(sc(NC(=O)c3ccc(S(=O)(=O)N4CCc5ccccc54)cc3)c2C(N)=O)C1,6,50*,56*,107,46*,196*,164,27,99,3,1,Casp3 counter=0;UBC13 confirm=41
O=C(O)c1cc(Cl)c(Cl)cc1C(=O)Nc1cccnc1,-4,2,0,119,0,112,.,.,.,.,.,
COC(=O)CCC(=O)OC1(C)C(=O)C=C2C=C(C3CC3)N(CCCCO)C=C2C1=O (centres undefined),7,-51,2,118,64*,141*,87,-11,84,58*,2,Apaf1 inh interf=>100
CCOc1ccc(NC(=O)c2sc3nc(C)nc(N4CCOCC4)c3c2C)cc1,10,0,-8,98,11,93,.,.,.,.,.,
CC1CCC(NC(=O)CN2C(=O)NC3(CCCCC3C)C2=O)CC1 (centres undefined),1,5,.,.,-9,.,.,.,.,.,.,
COc1ccc2nc(C)cc(N/N=C/c3ccc(F)cc3)c2c1,23,97*,59*,69*[inhibitor],50*,160*,211*,61,89,12,5,Casp3 counter=-1;UBC13 confirm=113*
COc1cc2nc(Nc3ccc(C)c(Cl)c3)nc(N)c2cc1OC,72*,111*,50*,105,45*,181*,198,65,105,35,14,PREPL confirm=66*;Casp3 counter=25*;UBC13 confirm=121*
CCOc1ccc(S(=O)(=O)NCCC(=O)NCC(c2ccco2)N2CCCCC2)cc1 (centres undefined),2,8,.,.,-2,.,.,.,.,.,.,
OC(CNCC1CCCO1)Cn1c2ccc(Cl)cc2c2cc(Cl)ccc21 (centres undefined),-13,49*,34,104,43*,187*,170,49,113,14,9,Casp3 counter=-3;UBC13 confirm=89*
C/C(=N\NC(=O)c1cc(-c2cccnc2)nc2ccccc12)c1ccccc1O,26,-15,3,99,17,105,.,.,.,.,.,
COc1cc(OC)c2ccc(=O)oc2c1C(CCN1CCOCC1)c1ccc2c(c1)OCO2 (centres undefined),.,.,.,.,12,.,.,.,.,.,.,
NC1=NC[C@@H](Cc2ccc(O)cc2)N1CCCCC1CCCCC1,4,66*,12,106,51*,134*,121,8,102,4,11,Casp3 counter=-1;UBC13 confirm=41
NC(=O)c1cc(N)ccc1N1CCCCC1,5,-2,6,105,-2,104,.,.,.,.,.,
Cc1cc2nn(-c3ccc(F)cc3)nc2cc1N,7,-7,1,89,31,89,.,.,.,.,.,
Cc1cc(C)cc(NC(=O)CSc2nc(=O)n(CCCN3CCOCC3)c3c2CCCC3)c1,17,0,.,.,13,.,.,.,.,.,.,
